ChEMBL document CHEMBL4689842, “EUbOPEN Chemogenomics Library wave 1” (2021)

System: Fibroblast
Test: Multiplex assay against human fibroblast
Format: toxicity, cell-based
Summary of the method: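 Phenotypes for tubulin, mitochondrial mass and membrane permeability are expressed as per cents of healthy-nucleus cells. Cells were stained live at seeding with Hoechst33342, BioTracker Green Microtubule Cytoskeleton Dye, MitoTracker Red and Annexin V Alexa Fluor 680, then imaged after compound addition on a CQ1 microscope at 37°C and 5% CO2. Machine-learning gating in CellPathfinder separated Hoechst high-intensity objects from normal cells, divided normal cells by nuclear state (healthy, pyknosed, fragmented) and divided pyknosed cells into mitotic or apoptotic.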

[1] = 12 h, 1 µM, compound concentration 1 uM, replicate 1
[2] = 12 h, 1 µM, compound concentration 1 uM, replicate 2
[3] = 12 h, 10 µM, compound concentration 10 uM, replicate 1
[4] = 12 h, 10 µM, compound concentration 10 uM, replicate 2
[5] = 24 h, 1 µM, compound concentration 1 uM, replicate 1
[6] = 24 h, 1 µM, compound concentration 1 uM, replicate 2
[7] = 24 h, 10 µM, compound concentration 10 uM, replicate 1
[8] = 24 h, 10 µM, compound concentration 10 uM, replicate 2
[9] = 48 h, 1 µM, compound concentration 1 uM, replicate 1
[10] = 48 h, 1 µM, compound concentration 1 uM, replicate 2
[11] = 48 h, 10 µM, compound concentration 10 uM, replicate 1
[12] = 48 h, 10 µM, compound concentration 10 uM, replicate 2

SMILES: CN1CCC(=C2c3ccccc3CC(=O)c3sccc32)CC1.O=C(O)/C=C/C(=O)O [KETOTIFEN FUMARATE]
- Population Apoptotic (%) [1]: 61%
- Population Fragmented Nuclei (%) [1]: 26%
- Population Healthy Nuclei (%) [1]: 41%
- Population Hoechst High Intensity Objects (%) [1]: 12%
- Population Membrane Permeable-Phenotype (%) [1]: 24%
- Population Mitochondria Different-Phenotype (%) [1]: 3%
- Population Mitotic Cells (%) [1]: 38%
- Population Normal (%) [1]: 87%
- Population Pyknosed Nuclei (%) [1]: 32%
- Population Tubulin-Different-Phenotype (%) [1]: 37%
- Total Cell Count [1]: 149
- Population Apoptotic (%) [2]: 75%
- Population Fragmented Nuclei (%) [2]: 6%
- Population Healthy Nuclei (%) [2]: 87%
- Population Hoechst High Intensity Objects (%) [2]: 5%
- Population Membrane Permeable-Phenotype (%) [2]: 10%
- Population Mitochondria Different-Phenotype (%) [2]: 12%
- Population Mitotic Cells (%) [2]: 25%
- Population Normal (%) [2]: 94%
- Population Pyknosed Nuclei (%) [2]: 6%
- Population Tubulin-Different-Phenotype (%) [2]: 9%
- Total Cell Count [2]: 56
- Population Apoptotic (%) [3]: 73%
- Population Fragmented Nuclei (%) [3]: 21%
- Population Healthy Nuclei (%) [3]: 51%
- Population Hoechst High Intensity Objects (%) [3]: 16%
- Population Membrane Permeable-Phenotype (%) [3]: 6%
- Population Mitochondria Different-Phenotype (%) [3]: 23%
- Population Mitotic Cells (%) [3]: 26%
- Population Normal (%) [3]: 83%
- Population Pyknosed Nuclei (%) [3]: 26%
- Population Tubulin-Different-Phenotype (%) [3]: 84%
- Total Cell Count [3]: 168
- Population Apoptotic (%) [4]: 33%
- Population Fragmented Nuclei (%) [4]: 2%
- Population Healthy Nuclei (%) [4]: 75%
- Population Hoechst High Intensity Objects (%) [4]: 1%
- Population Membrane Permeable-Phenotype (%) [4]: 15%
- Population Mitochondria Different-Phenotype (%) [4]: 90%
- Population Mitotic Cells (%) [4]: 66%
- Population Normal (%) [4]: 98%
- Population Pyknosed Nuclei (%) [4]: 22%
- Population Tubulin-Different-Phenotype (%) [4]: 95%
- Total Cell Count [4]: 67
- Population Apoptotic (%) [5]: 63%
- Population Fragmented Nuclei (%) [5]: 25%
- Population Healthy Nuclei (%) [5]: 45%
- Population Hoechst High Intensity Objects (%) [5]: 12%
- Population Membrane Permeable-Phenotype (%) [5]: 16%
- Population Mitochondria Different-Phenotype (%) [5]: 6%
- Population Mitotic Cells (%) [5]: 36%
- Population Normal (%) [5]: 88%
- Population Pyknosed Nuclei (%) [5]: 28%
- Population Tubulin-Different-Phenotype (%) [5]: 38%
- Total Cell Count [5]: 150
- Population Apoptotic (%) [6]: 100%
- Population Fragmented Nuclei (%) [6]: 8%
- Population Healthy Nuclei (%) [6]: 86%
- Population Hoechst High Intensity Objects (%) [6]: 7%
- Population Membrane Permeable-Phenotype (%) [6]: 9%
- Population Mitochondria Different-Phenotype (%) [6]: 10%
- Population Mitotic Cells (%) [6]: 0%
- Population Normal (%) [6]: 92%
- Population Pyknosed Nuclei (%) [6]: 5%
- Population Tubulin-Different-Phenotype (%) [6]: 4%
- Total Cell Count [6]: 64
- Population Apoptotic (%) [7]: 75%
- Population Fragmented Nuclei (%) [7]: 33%
- Population Healthy Nuclei (%) [7]: 51%
- Population Hoechst High Intensity Objects (%) [7]: 16%
- Population Membrane Permeable-Phenotype (%) [7]: 17%
- Population Mitochondria Different-Phenotype (%) [7]: 28%
- Population Mitotic Cells (%) [7]: 25%
- Population Normal (%) [7]: 83%
- Population Pyknosed Nuclei (%) [7]: 15%
- Population Tubulin-Different-Phenotype (%) [7]: 83%
- Total Cell Count [7]: 189
- Population Apoptotic (%) [8]: 59%
- Population Fragmented Nuclei (%) [8]: 6%
- Population Healthy Nuclei (%) [8]: 66%
- Population Hoechst High Intensity Objects (%) [8]: 2%
- Population Membrane Permeable-Phenotype (%) [8]: 22%
- Population Mitochondria Different-Phenotype (%) [8]: 98%
- Population Mitotic Cells (%) [8]: 40%
- Population Normal (%) [8]: 97%
- Population Pyknosed Nuclei (%) [8]: 27%
- Population Tubulin-Different-Phenotype (%) [8]: 88%
- Total Cell Count [8]: 80
- Population Apoptotic (%) [9]: 61%
- Population Fragmented Nuclei (%) [9]: 34%
- Population Healthy Nuclei (%) [9]: 52%
- Population Hoechst High Intensity Objects (%) [9]: 16%
- Population Membrane Permeable-Phenotype (%) [9]: 20%
- Population Mitochondria Different-Phenotype (%) [9]: 2%
- Population Mitotic Cells (%) [9]: 38%
- Population Normal (%) [9]: 83%
- Population Pyknosed Nuclei (%) [9]: 12%
- Population Tubulin-Different-Phenotype (%) [9]: 34%
- Total Cell Count [9]: 170
- Population Apoptotic (%) [10]: 40%
- Population Fragmented Nuclei (%) [10]: 28%
- Population Healthy Nuclei (%) [10]: 64%
- Population Hoechst High Intensity Objects (%) [10]: 10%
- Population Membrane Permeable-Phenotype (%) [10]: 18%
- Population Mitochondria Different-Phenotype (%) [10]: 0%
- Population Mitotic Cells (%) [10]: 60%
- Population Normal (%) [10]: 89%
- Population Pyknosed Nuclei (%) [10]: 6%
- Population Tubulin-Different-Phenotype (%) [10]: 32%
- Total Cell Count [10]: 86
- Population Apoptotic (%) [11]: 87%
- Population Fragmented Nuclei (%) [11]: 41%
- Population Healthy Nuclei (%) [11]: 53%
- Population Hoechst High Intensity Objects (%) [11]: 31%
- Population Membrane Permeable-Phenotype (%) [11]: 16%
- Population Mitochondria Different-Phenotype (%) [11]: 9%
- Population Mitotic Cells (%) [11]: 12%
- Population Normal (%) [11]: 68%
- Population Pyknosed Nuclei (%) [11]: 4%
- Population Tubulin-Different-Phenotype (%) [11]: 68%
- Total Cell Count [11]: 260
- Population Apoptotic (%) [12]: 0%
- Population Fragmented Nuclei (%) [12]: 34%
- Population Healthy Nuclei (%) [12]: 64%
- Population Hoechst High Intensity Objects (%) [12]: 23%
- Population Membrane Permeable-Phenotype (%) [12]: 13%
- Population Mitochondria Different-Phenotype (%) [12]: 5%
- Population Mitotic Cells (%) [12]: 100%
- Population Normal (%) [12]: 76%
- Population Pyknosed Nuclei (%) [12]: 1%
- Population Tubulin-Different-Phenotype (%) [12]: 86%
- Total Cell Count [12]: 176

SMILES: COc1ccc(-c2ccc3c(N4CCOCC4)nc(N4C[C@@H](C)O[C@@H](C)C4)nc3n2)cc1CO [Ku-0063794]
- Population Apoptotic (%) [1]: 72%
- Population Fragmented Nuclei (%) [1]: 30%
- Population Healthy Nuclei (%) [1]: 52%
- Population Hoechst High Intensity Objects (%) [1]: 16%
- Population Membrane Permeable-Phenotype (%) [1]: 5%
- Population Mitochondria Different-Phenotype (%) [1]: 1%
- Population Mitotic Cells (%) [1]: 27%
- Population Normal (%) [1]: 83%
- Population Pyknosed Nuclei (%) [1]: 16%
- Population Tubulin-Different-Phenotype (%) [1]: 3%
- Total Cell Count [1]: 281
- Population Apoptotic (%) [2]: 33%
- Population Fragmented Nuclei (%) [2]: 61%
- Population Healthy Nuclei (%) [2]: 30%
- Population Hoechst High Intensity Objects (%) [2]: 35%
- Population Membrane Permeable-Phenotype (%) [2]: 17%
- Population Mitochondria Different-Phenotype (%) [2]: 13%
- Population Mitotic Cells (%) [2]: 66%
- Population Normal (%) [2]: 64%
- Population Pyknosed Nuclei (%) [2]: 8%
- Population Tubulin-Different-Phenotype (%) [2]: 17%
- Total Cell Count [2]: 116
- Population Apoptotic (%) [3]: 77%
- Population Fragmented Nuclei (%) [3]: 72%
- Population Healthy Nuclei (%) [3]: 20%
- Population Hoechst High Intensity Objects (%) [3]: 63%
- Population Membrane Permeable-Phenotype (%) [3]: 14%
- Population Mitochondria Different-Phenotype (%) [3]: 3%
- Population Mitotic Cells (%) [3]: 22%
- Population Normal (%) [3]: 36%
- Population Pyknosed Nuclei (%) [3]: 6%
- Population Tubulin-Different-Phenotype (%) [3]: 7%
- Total Cell Count [3]: 736
- Population Apoptotic (%) [4]: 0%
- Population Fragmented Nuclei (%) [4]: 82%
- Population Healthy Nuclei (%) [4]: 17%
- Population Hoechst High Intensity Objects (%) [4]: 66%
- Population Membrane Permeable-Phenotype (%) [4]: 42%
- Population Mitochondria Different-Phenotype (%) [4]: 42%
- Population Mitotic Cells (%) [4]: 0%
- Population Normal (%) [4]: 33%
- Population Pyknosed Nuclei (%) [4]: 0%
- Population Tubulin-Different-Phenotype (%) [4]: 28%
- Total Cell Count [4]: 244
- Population Apoptotic (%) [5]: 67%
- Population Fragmented Nuclei (%) [5]: 33%
- Population Healthy Nuclei (%) [5]: 54%
- Population Hoechst High Intensity Objects (%) [5]: 18%
- Population Membrane Permeable-Phenotype (%) [5]: 7%
- Population Mitochondria Different-Phenotype (%) [5]: 2%
- Population Mitotic Cells (%) [5]: 32%
- Population Normal (%) [5]: 81%
- Population Pyknosed Nuclei (%) [5]: 11%
- Population Tubulin-Different-Phenotype (%) [5]: 3%
- Total Cell Count [5]: 290
- Population Apoptotic (%) [6]: 80%
- Population Fragmented Nuclei (%) [6]: 65%
- Population Healthy Nuclei (%) [6]: 28%
- Population Hoechst High Intensity Objects (%) [6]: 25%
- Population Membrane Permeable-Phenotype (%) [6]: 9%
- Population Mitochondria Different-Phenotype (%) [6]: 13%
- Population Mitotic Cells (%) [6]: 20%
- Population Normal (%) [6]: 74%
- Population Pyknosed Nuclei (%) [6]: 6%
- Population Tubulin-Different-Phenotype (%) [6]: 13%
- Total Cell Count [6]: 105
- Population Apoptotic (%) [7]: 59%
- Population Fragmented Nuclei (%) [7]: 72%
- Population Healthy Nuclei (%) [7]: 21%
- Population Hoechst High Intensity Objects (%) [7]: 58%
- Population Membrane Permeable-Phenotype (%) [7]: 10%
- Population Mitochondria Different-Phenotype (%) [7]: 0%
- Population Mitotic Cells (%) [7]: 40%
- Population Normal (%) [7]: 41%
- Population Pyknosed Nuclei (%) [7]: 6%
- Population Tubulin-Different-Phenotype (%) [7]: 7%
- Total Cell Count [7]: 790
- Population Apoptotic (%) [8]: 100%
- Population Fragmented Nuclei (%) [8]: 78%
- Population Healthy Nuclei (%) [8]: 20%
- Population Hoechst High Intensity Objects (%) [8]: 70%
- Population Membrane Permeable-Phenotype (%) [8]: 28%
- Population Mitochondria Different-Phenotype (%) [8]: 21%
- Population Mitotic Cells (%) [8]: 0%
- Population Normal (%) [8]: 29%
- Population Pyknosed Nuclei (%) [8]: 1%
- Population Tubulin-Different-Phenotype (%) [8]: 21%
- Total Cell Count [8]: 241
